Laboratory results: ChEMBL document CHEMBL1122631, “2,3,4,4a,5,9b-Hexahydro-1H-indeno[1,2-b]pyridines: potential antidepressants” (J Med Chem, 1984)
“And” between values parts separate entries of the source, which are not always exact repeats. Identical values can stand only once.

What was measured:
Mus musculus [1] = experiment: Antidepressant activity was measured by the prevention of tetrabenazine (TBZ) induced ptosis in mice after intraperitoneal administration of the compound.; assay type: functional; settings: ip
Procedure, shortened: (§1)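 Mice given compound ip in 1% methylcellulose (10 mL/kg), 30 min before tetrabenazine 40 mg/kg base ip; solvent+TBZ control per test. Ptosis scored 30 min after TBZ (+1 min) as 100/50/0% (closed/half/open), not normalized.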

[2] = Acute toxicity in mice, after intraperitoneal administration.; assay type: organism-based; settings: mouse, in vivo, ip
Procedure, shortened: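 Mice, groups of 10, given compound suspended in 1% methylcellulose ip at 10 mL/kg, then housed with food and water ad libitum. Observed hourly up to 6 h; deaths recorded at 24 and 48 h.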

[3] = Therapeutic index (TI), ratio of LD50 and ED50 (TBZ) in mice after i.p. administration; settings: mouse, in vivo, ip
[4] = Partition coefficient (logP); assay type: physicochemical; settings: octanol/water
Rattus norvegicus [5] = species: Rattus norvegicus; experiment: Compound was tested for inhibition of uptake of [14C]5-HT (5-HT) into rat whole brain, in vitro.; assay type: functional
Procedure, shortened: (§2)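 Rat brain synaptosomes (Whittaker method) incubated with labelled monoamine (1 × 10^-7 mol final) at 37 °C with or without drug. [14C]NE and [14C]5-HT uptake in Krebs-Henseleit bicarbonate pH 7.4 with 11 mmol glucose; [3H]DA uptake in phosphate buffer, corpus striatum synaptosomes. Time: 5 min whole brain, 10 min hypothalamus. Nonspecific binding at 0 °C; membrane filtration, scintillation counting; IC50 from 3–4 concentrations, at least triplicate.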

Rattus norvegicus [6] = species: Rattus norvegicus; experiment: Compound was tested for inhibition of uptake of [14C]norepinephrine (NE) into rat brain hypothalamus, in vitro.; assay type: functional; procedure, shortened: as §2
Rattus norvegicus [7] = species: Rattus norvegicus; experiment: Compound was tested for inhibition of uptake of [3H]dopamine (DA) into rat corpus striatum, in vitro.; assay type: functional; procedure, shortened: as §2
Rattus norvegicus [8] = experiment: Ability to inhibit re uptake of [14C]norepinephrine in synaptosomes from rat whole brain, was determined 1 h after peroral administration of 80 mg of compound.; assay type: functional, organism-based
Procedure, shortened: (§3)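 Ex vivo/in vitro: rats dosed orally or ip, killed 1 h later; whole-brain synaptosomes from a pool of n=3 rats; [14C]NE or [14C]5-HT uptake (Krebs-Henseleit bicarbonate, pH 7.4, 11 mmol glucose; 1 × 10^-7 mol labelled amine, 37 °C, 5 min), filtration, scintillation counting; quadruplicate determinations, mean ± SD as % of control-animal uptake.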

Rattus norvegicus [9] = experiment: Ability to inhibit re uptake of [14C]-5-HT in synaptosomes from rat whole brain, was determined 1 h after intraperitoneal administration of 80 mg of compound.; assay type: functional; procedure, shortened: as §3
Rattus norvegicus [10] = experiment: Ability to inhibit re uptake of [14C]5-HT in synaptosomes from rat whole brain, was determined 1 h after peroral administration of 80 mg of compound.; assay type: functional, organism-based; procedure, shortened: as §3
Rattus norvegicus [11] = experiment: Ability to inhibit re uptake of [14C]norepinephrine in synaptosomes from rat whole brain, was determined 1 hr after intraperitoneal administration of 80 mg of compound.; assay type: functional; procedure, shortened: as §3
Mus musculus [12] = experiment: Prevention of tetrabenazine induced ptosis in mice following i.p. administration.; assay type: functional; settings: ip; procedure, shortened: as §1
Rattus norvegicus [13] = species: Rattus norvegicus; experiment: Compound was tested for inhibition of uptake of [14C]5-HT (5-HT) into rat whole brain, in vitro; Not determined.; assay type: functional; procedure, shortened: as §2
Rattus norvegicus [14] = species: Rattus norvegicus; experiment: Compound was tested for inhibition of uptake of [14C]norepinephrine (NE) into rat brain hypothalamus, in vitro; Not determined.; assay type: functional; procedure, shortened: as §2
Mus musculus [15] = experiment: Prevention of tetrabenazine (TBZ)-induced ptosis in mice after intraperitoneal administration.; assay type: functional, organism-based; procedure, shortened: as §1

SMILES	LD50 [2] [mg/kg]	selectivity ratio [3]	ED50 (Mus musculus [12]) [mg/kg]	ED50 (Mus musculus [15])	other results
COc1ccc([C@@H]2c3ccccc3[C@@H]3[C@H]2CCCN3C)cc1	95	19			ED50 (Mus musculus [1]): 5 mg/kg
Cc1ccc([C@@H]2c3cc(O)ccc3[C@H]3NCCC[C@@H]23)cc1	67	67			logP [4]: 3.13; ED50 (Mus musculus [1]): 1 mg/kg; IC50 (Rattus norvegicus [5]): 280 nM; IC50 (Rattus norvegicus [6]): 31 nM; IC50 (Rattus norvegicus [7]): 17 nM; Uptake (Rattus norvegicus [8]): > 90%; Uptake (Rattus norvegicus [9]): > 90% and 84.9%; Uptake (Rattus norvegicus [10]): 90.4% and 86.9%; Uptake (Rattus norvegicus [11]): 68.2% and 62%
Cc1ccc([C@H]2c3ccccc3[C@H]3NCCC[C@@H]23)cc1	120	6	20		
COc1cc2c(cc1OC)[C@H]1NCCC[C@H]1[C@@H]2c1ccc(N)cc1					IC50 (Rattus norvegicus [13]): No compound available; IC50 (Rattus norvegicus [14]): No compound available
CCCCOc1ccc([C@H]2c3ccccc3[C@@H]3[C@H]2CCCN3C)cc1					IC50 (Rattus norvegicus [13]): No compound available; IC50 (Rattus norvegicus [14]): No compound available
CN1CCC[C@H]2[C@H](c3ccccc3)c3ccccc3[C@H]21	74	185	0.4		IC50 (Rattus norvegicus [5]): ~100000 nM; IC50 (Rattus norvegicus [6]): 12 nM; IC50 (Rattus norvegicus [7]): 100 nM
Cc1cccc([C@@H]2c3ccccc3[C@@H]3[C@H]2CCCN3C)c1	134		5		
c1ccc2c(c1)[C@H](c1ccncc1)[C@@H]1CCCN[C@H]21					IC50 (Rattus norvegicus [13]): No compound available; IC50 (Rattus norvegicus [14]): No compound available
Nc1cccc([C@@H]2c3ccccc3[C@H]3NCCC[C@@H]23)c1	40	20	2		
Cc1ccc([C@H]2c3cc(O)ccc3[C@H]3NCCC[C@@H]23)cc1	34			No activity detected up to a dose of 1/5 LD50 ip in mice	
Cc1ccccc1[C@@H]1c2ccccc2[C@H]2NCCC[C@@H]12	80			No activity detected up to a dose of 1/5 LD50 ip in mice	
CN1CCC[C@H]2[C@H](c3ccc(N)cc3)c3ccccc3[C@H]21	50	500	0.1		IC50 (Rattus norvegicus [5]): ~100000 nM; IC50 (Rattus norvegicus [6]): 110 nM; IC50 (Rattus norvegicus [7]): 240 nM
Cc1ccc([C@H]2c3cc(O)ccc3[C@@H]3[C@H]2CCCN3C)cc1	9			No activity detected up to a dose of 1/5 LD50 ip in mice	
COc1cc2c(cc1OC)[C@H]1NCCC[C@H]1[C@H]2c1ccccc1	70			No activity detected up to a dose of 1/5 LD50 ip in mice	
CN1CCC[C@H]2[C@@H](c3ccccc3F)c3ccccc3[C@H]21	8			No activity detected up to a dose of 1/5 LD50 ip in mice	
Cc1ccc([C@@H]2c3ccccc3[C@H]3NCCC[C@@H]23)cc1	60	60	1		
CCCCOc1ccc([C@@H]2c3ccccc3[C@@H]3[C@H]2CCCN3C)cc1	134	14			ED50 (Mus musculus [1]): 10 mg/kg
COc1ccc([C@H]2c3ccccc3[C@@H]3[C@H]2CCCN3C)cc1					IC50 (Rattus norvegicus [13]): No compound available; IC50 (Rattus norvegicus [14]): No compound available
Cc1ccccc1[C@H]1c2ccccc2[C@@H]2[C@H]1CCCN2C	22			No activity detected up to a dose of 1/5 LD50 ip in mice	
Nc1ccc([C@H]2c3ccccc3[C@H]3NCCC[C@@H]23)cc1	20		3		IC50 (Rattus norvegicus [5]): 20000 nM; IC50 (Rattus norvegicus [6]): 180 nM; IC50 (Rattus norvegicus [7]): 330 nM
Cc1cccc([C@H]2c3ccccc3[C@H]3NCCC[C@@H]23)c1	34			No activity detected up to a dose of 1/5 LD50 ip in mice	
CCCN1CCC[C@H]2[C@H](c3ccccc3)c3ccccc3[C@H]21	24	30	0.8		IC50 (Rattus norvegicus [5]): > 100000 nM; IC50 (Rattus norvegicus [6]): 410 nM; IC50 (Rattus norvegicus [7]): 110 nM
COc1ccc2c(c1)[C@H](c1ccc(C)cc1)[C@@H]1CCCN[C@H]21	54			No activity detected up to a dose of 1/5 LD50 ip in mice	
CCCCOc1ccc([C@H]2c3ccccc3[C@H]3NCCC[C@@H]23)cc1					IC50 (Rattus norvegicus [13]): No compound available; IC50 (Rattus norvegicus [14]): No compound available
